The values that follow come from ChEMBL document CHEMBL4842338, “System-oriented optimization of multi-target 2,6-diaminopurine derivatives: Easily accessible broad-spectrum antivirals active against flaviviruses, influenza virus and SARS-CoV-2” (Eur J Med Chem, 2021).

Data set [1] is described as follows: Selectivity index, ratio of CC50 for human A549 cells to IC50 for Influenza A Puerto Rico/8/34/H1N1 infected in human A549 cells. The class given is toxicity, cell-based. The following applies: read-out: Selectivity Index. In a few lines:
(§1)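 MDCK or A549 cells (2.5 × 10⁵/well) infected with A/Puerto Rico/8/34 H1N1 for 1 h at 37 °C, then washed. Compound (0.5–20 μM) added in 2% FBS medium for 24 h, with DMSO final ≤0.2%. Virus in supernatants read by hemagglutination. CC₅₀ by MTT (2 × 10⁴ cells/well, same concentrations, 24 h, absorbance 570 nm). SI = CC₅₀/IC₅₀.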

Data set [2] addresses Src (Proto-oncogene tyrosine-protein kinase Src) (Homo sapiens, UniProt P12931). The data set is described as follows: Inhibition of human recombinant N terminal His6 tagged full length Src assessed as residual activity at 5 uM using KVEKIGEGTYGVVYK as a substrate in the presence of NP-40 incubated for 10 mins by scintillation counting analysis relative to control. The following applies: probe KVEKIGEGTYGVVYK, read-out: Activity. In a few lines: (§2)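 Compounds at fixed 5 μM; 10–50 ng kinase, substrate and NP-40/BSA per supplementary table, 10 μL at 30 °C for 10 min in low-binding tubes. Reactions spotted on filter, dried, scintillation counted. Mean ± SD of two independent experiments.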

Data set [3] relates to MDCK. The data set is described as follows: Cytotoxicity against MDCK cells assessed as reduction in cell viability measured after 24 hrs by MTT assay. It counts as cell-based, Canis lupus familiaris. Conditions: dog, mdck, 24 h. For orientation: Tetrazolium dyes change colour on reduction, which living cells bring about.
A short description of data set [4]: Selectivity index, ratio of CC50 for human Huh-7 cells to IC50 for West Nile virus lineage 1 (Italy/2009) infected in pre-seeded Huh-7 cells assessed as inhibition of viral replication incubated for 48 hrs by immunodetection based direct yield reduction assay. Conditions: read-out: Selectivity Index. It counts as toxicity, cell-based. In a few lines:
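Direct yield reduction in Huh7 cells (7000/well), infected with 50 TCID₅₀ of DENV or ZIKV, or 25 TCID₅₀ of WNV. Adsorption 1 h at 37 °C, then virus removed and serial compound dilutions added. Incubated 72 h (DENV, ZIKV) or 48 h (WNV). Viral antigen immunodetected on the monolayer. IC₅₀ by non-linear regression, mean of three experiments. SI = CC₅₀ (Huh7, CellTiter-Glo luminescence)/IC₅₀.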

The nature of data set [5]: Inhibition of full length ZIKA virus NS5 RNA dependent RNA polymerase incubated for 10 mins by picogreen staining based fluorescent analysis (Rvb= 1+/-0.2 uM).
Data set [6] can be described thus: Selectivity index, ratio of CC50 for human Huh-7 cells to IC50 for Dengue virus serotype 2 New Guinea C infected in pre-seeded Huh-7 cells assessed as inhibition of viral replication incubated for 72 hrs by immunodetection based secondary yield reduction assay. It counts as toxicity, cell-based. The following applies: read-out: Selectivity Index.
Data set [7] addresses Fyn (Tyrosine-protein kinase Fyn) (Homo sapiens, UniProt P06241). The data set is described as follows: Inhibition of human recombinant N terminal His6 tagged full length Fyn assessed as residual activity at 5 uM using […] as a substrate in the presence of NP-40 incubated for 10 mins by scintillation counting analysis relative to control. Conditions: probe […], read-out: Activity. In a few lines:
as §2

The subject of data set [8] is Influenza A virus. The data set is described as follows: Antiviral activity against Influenza A Puerto Rico/8/34/H1N1 infected in human A549 cells assessed as inhibition of viral replication after 24 hrs by hemagglutination assay. The class given is functional, organism-based. The following applies: A/Puerto Rico/8/1934(H1N1), A549, 24 h.
For data set [9], the target named is CDK9/cyclin T1 (Homo sapiens, UniProt P50750). The data set is described as follows: Inhibition of human full length CDK9/ His-tagged cT1 assessed as residual activity at 5 uM using CDKtide as a substrate in the presence of BSA incubated for 10 mins by scintillation counting analysis relative to control. The class given is protein-complex assay. Conditions: full length CDK9/His-tagged cyclin T1 complex, probe CDKtide, read-out: Activity. The procedure, abridged: as §2
Sequence of CDK9/cyclin T1 (O60563 whole entry): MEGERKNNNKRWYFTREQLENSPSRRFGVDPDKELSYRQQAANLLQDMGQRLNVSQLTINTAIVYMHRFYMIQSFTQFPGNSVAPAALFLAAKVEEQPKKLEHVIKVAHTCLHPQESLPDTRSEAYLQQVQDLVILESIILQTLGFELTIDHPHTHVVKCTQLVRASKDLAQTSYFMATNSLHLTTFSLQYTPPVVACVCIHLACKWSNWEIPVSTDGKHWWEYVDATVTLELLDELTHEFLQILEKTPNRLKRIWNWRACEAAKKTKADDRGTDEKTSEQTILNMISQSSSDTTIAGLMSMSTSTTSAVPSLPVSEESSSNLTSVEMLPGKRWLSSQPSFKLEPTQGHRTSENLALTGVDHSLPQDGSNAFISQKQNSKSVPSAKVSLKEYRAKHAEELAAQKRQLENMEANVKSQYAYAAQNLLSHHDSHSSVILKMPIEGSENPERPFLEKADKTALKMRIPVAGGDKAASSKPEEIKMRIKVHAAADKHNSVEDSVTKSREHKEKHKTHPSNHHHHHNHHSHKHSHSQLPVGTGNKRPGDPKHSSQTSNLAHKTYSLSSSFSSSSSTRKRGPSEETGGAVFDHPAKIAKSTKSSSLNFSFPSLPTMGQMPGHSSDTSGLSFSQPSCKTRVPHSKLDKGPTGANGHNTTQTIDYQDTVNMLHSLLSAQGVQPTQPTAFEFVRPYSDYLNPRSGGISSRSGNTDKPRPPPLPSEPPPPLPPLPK
Sequence of CDK9/cyclin T1 (P50750 whole entry): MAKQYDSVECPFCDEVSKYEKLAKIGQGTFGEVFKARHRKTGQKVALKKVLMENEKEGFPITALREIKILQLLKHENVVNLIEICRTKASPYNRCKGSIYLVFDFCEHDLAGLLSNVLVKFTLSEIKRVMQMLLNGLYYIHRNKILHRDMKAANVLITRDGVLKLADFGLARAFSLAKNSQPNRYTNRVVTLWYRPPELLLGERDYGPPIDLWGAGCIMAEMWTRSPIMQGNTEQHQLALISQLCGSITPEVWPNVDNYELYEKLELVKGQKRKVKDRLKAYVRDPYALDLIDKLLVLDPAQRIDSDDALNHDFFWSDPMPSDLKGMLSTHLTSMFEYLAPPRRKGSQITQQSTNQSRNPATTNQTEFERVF

The subject of data set [10] is Influenza A virus. As to the kind of experiment: Antiviral activity against Influenza A Puerto Rico/8/34/H1N1 infected in MDCK cells assessed as inhibition of viral replication measured in supernatants of infected cells after 24 hrs by hemagglutination assay. The following applies: A/Puerto Rico/8/1934(H1N1). It counts as functional, organism-based.
The nature of data set [11]: Inhibition of full length ZIKV NS5-MTase domain using 7MeGpppAC4 as a substrate incubated for 30 mins by filter binding assay. The arrangement: species or system Zika virus.
Data set [12] in a line: Selectivity index, ratio of CC50 for human Huh-7 cells to IC50 for Zika virus H/PF/2013 infected in pre-seeded Huh-7 cells assessed as inhibition of viral replication incubated for 72 hrs by immunodetection based secondary yield reduction assay. Conditions: read-out: Selectivity Index. The class given is toxicity, cell-based.
Data set [13] has as its system Zika virus. The data set is described as follows: Antiviral activity against Zika virus H/PF/2013 infected in pre-seeded Huh-7 cells assessed as inhibition of viral replication incubated for 72 hrs by immunodetection based secondary yield reduction assay. The following applies: H/PF/2013, Huh-7, 72 h. It counts as functional, organism-based.
Data set [14] concerns A549. The data set is described as follows: Cytotoxicity against human A549 cells assessed as reduction in cell viability measured after 24 hrs by MTT assay. The following applies: a549, 24 h. It counts as cell-based.
The subject of data set [15] is Huh-7. As to the kind of experiment: Cytotoxicity against human Huh-7 cells assessed as reduction in cell viability by Celltiter-Glo luminescent cell viability assay. It counts as cell-based. Conditions: huh-7. The procedure, abridged:
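Compound-exposed cells assessed by CellTiter-Glo luminescence versus DMSO control; CC50 from dose-response.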
In general terms: ATP-based viability assays read luminescence as a measure of living cells.

Data set [16] in a line: Inhibition of DENV NS5-MTase domain using GpppA2'OMe-RNA74 as a substrate incubated for 30 mins by filter binding assay. The arrangement: species or system dengue virus type 2. In a few lines: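 MTase (1 μM) incubated with increasing inhibitor in 40 mM Tris-HCl pH 7.5, 5 mM DTT, 10 μM AdoMet ([3H]-labelled), 0.5 μM GpppA2′OMe-RNA74 substrate, 30 °C for 30 min; stopped in ice-cold 100 μM AdoHcy; DEAE filter binding, scintillation counting.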

Data set [17] concerns the target Abl (Tyrosine-protein kinase ABL1) (Homo sapiens, UniProt P00519). As to the kind of experiment: Inhibition of human recombinant N terminal His6 tagged Abl (27 to end residue) assessed as residual activity at 5 uM using KKGEAIYAADFA-NH2 as a substrate in the presence of NP-40 incubated for 10 mins by scintillation counting analysis relative to control. The following applies: probe KKGEAIYAADFA-NH2, read-out: Activity. The procedure, abridged: as §2

Data set [18] deals with West Nile virus. As to the kind of experiment: Antiviral activity against West Nile virus lineage 1 (Italy/2009) infected in pre-seeded Huh-7 cells assessed as inhibition of viral replication incubated for 48 hrs by immunodetection based direct yield reduction assay. It counts as functional, organism-based. The following applies: West Nile virus, lineage 1 (Italy/2009), Huh-7, 48 h; read-out: IC50.

Data set [19] can be described thus: Inhibition of Dengue virus 2 […] RNA dependent RNA polymerase incubated for 10 mins by picogreen staining based fluorescent analysis (Rvb= 0.27+/-0.03 uM). The arrangement: species or system dengue virus type 2.
Data set [20] has as its system dengue virus type 2. The data set is described as follows: Antiviral activity against Dengue virus serotype 2 New Guinea C infected in pre-seeded Huh-7 cells assessed as inhibition of viral replication incubated for 72 hrs by immunodetection based secondary yield reduction assay. The class given is functional, organism-based. The following applies: Dengue virus, New Guinea C, Huh-7, 72 h; read-out: IC50.

A short description of data set [21]: Selectivity index, ratio of CC50 for MDCK cells to IC50 for Influenza A Puerto Rico/8/34/H1N1 infected in MDCK cells. It counts as toxicity, cell-based. Conditions: dog, read-out: Selectivity Index. The procedure, abridged:
as §1

Data set [22] in a line: Inhibition of full length Dengue virus 2 NS5 RNA dependent RNA polymerase incubated for 10 mins by picogreen staining based fluorescent analysis (Rvb= 0.32+/-0.05 uM). Set-up: species or system dengue virus type 2.
Data set [23] can be described thus: Antioxidant activity assessed as inhibition of ABTS radical scavenging activity at 10 uM to 1 mM measured after 10 mins. It counts as functional. The procedure, abridged:
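ABTS radical solution diluted in ethanol (1:100) to A734 0.70; 3.0 mL mixed with 30 μL sample in DMSO at 10 μM–1 mM; A734 read after exactly 10 min; ascorbic acid reference; % scavenging = (A0−As)/A0×100.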

The target of data set [24] is PIK3CA (Phosphatidylinositol 4,5-bisphosphate 3-kinase catalytic subunit alpha isoform) (Homo sapiens, UniProt P42336). As to the kind of experiment: Inhibition of human full length PIK3CA assessed as residual activity at 5 uM using PI:PS (1:3) as a substrate incubated for 10 mins by scintillation counting analysis relative to control. The following applies: full length PIK3CA enzyme, probe PI:PS (1:3), read-out: Activity. The procedure, abridged:
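Radiometric kinase reaction with 10–50 ng enzyme and compound fixed at 5 μM, 10 μL at 30 °C for 10 min. Reactions spotted on filter and counted by scintillation. Residual activity is the mean ± SD of two independent experiments.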

Activity calls are given as the source filed them. No cut-off for these calls is given here. A value given as a limit tells only on which side of the number the result lay.

Sequence of Src (Proto-oncogene tyrosine-protein kinase Src) (P12931 2-536 limits assumed): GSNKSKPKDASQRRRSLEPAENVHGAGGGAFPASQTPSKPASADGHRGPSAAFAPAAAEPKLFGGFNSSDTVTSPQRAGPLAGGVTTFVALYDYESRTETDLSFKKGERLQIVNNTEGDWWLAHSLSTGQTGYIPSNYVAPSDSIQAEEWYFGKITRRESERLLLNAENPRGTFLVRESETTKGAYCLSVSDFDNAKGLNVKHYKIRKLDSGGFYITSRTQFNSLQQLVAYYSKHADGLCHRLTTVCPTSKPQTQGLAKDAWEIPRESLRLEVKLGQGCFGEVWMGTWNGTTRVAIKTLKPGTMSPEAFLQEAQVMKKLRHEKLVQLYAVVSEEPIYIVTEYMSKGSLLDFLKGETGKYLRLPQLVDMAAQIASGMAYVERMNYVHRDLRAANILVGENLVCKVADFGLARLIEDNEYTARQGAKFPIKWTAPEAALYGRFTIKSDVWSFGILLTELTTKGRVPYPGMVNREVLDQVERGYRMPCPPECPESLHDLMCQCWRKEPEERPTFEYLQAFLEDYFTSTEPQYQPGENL
Sequence of PIK3CA (Phosphatidylinositol 4,5-bisphosphate 3-kinase catalytic subunit alpha isoform) (P42336 whole entry, canonical isoform): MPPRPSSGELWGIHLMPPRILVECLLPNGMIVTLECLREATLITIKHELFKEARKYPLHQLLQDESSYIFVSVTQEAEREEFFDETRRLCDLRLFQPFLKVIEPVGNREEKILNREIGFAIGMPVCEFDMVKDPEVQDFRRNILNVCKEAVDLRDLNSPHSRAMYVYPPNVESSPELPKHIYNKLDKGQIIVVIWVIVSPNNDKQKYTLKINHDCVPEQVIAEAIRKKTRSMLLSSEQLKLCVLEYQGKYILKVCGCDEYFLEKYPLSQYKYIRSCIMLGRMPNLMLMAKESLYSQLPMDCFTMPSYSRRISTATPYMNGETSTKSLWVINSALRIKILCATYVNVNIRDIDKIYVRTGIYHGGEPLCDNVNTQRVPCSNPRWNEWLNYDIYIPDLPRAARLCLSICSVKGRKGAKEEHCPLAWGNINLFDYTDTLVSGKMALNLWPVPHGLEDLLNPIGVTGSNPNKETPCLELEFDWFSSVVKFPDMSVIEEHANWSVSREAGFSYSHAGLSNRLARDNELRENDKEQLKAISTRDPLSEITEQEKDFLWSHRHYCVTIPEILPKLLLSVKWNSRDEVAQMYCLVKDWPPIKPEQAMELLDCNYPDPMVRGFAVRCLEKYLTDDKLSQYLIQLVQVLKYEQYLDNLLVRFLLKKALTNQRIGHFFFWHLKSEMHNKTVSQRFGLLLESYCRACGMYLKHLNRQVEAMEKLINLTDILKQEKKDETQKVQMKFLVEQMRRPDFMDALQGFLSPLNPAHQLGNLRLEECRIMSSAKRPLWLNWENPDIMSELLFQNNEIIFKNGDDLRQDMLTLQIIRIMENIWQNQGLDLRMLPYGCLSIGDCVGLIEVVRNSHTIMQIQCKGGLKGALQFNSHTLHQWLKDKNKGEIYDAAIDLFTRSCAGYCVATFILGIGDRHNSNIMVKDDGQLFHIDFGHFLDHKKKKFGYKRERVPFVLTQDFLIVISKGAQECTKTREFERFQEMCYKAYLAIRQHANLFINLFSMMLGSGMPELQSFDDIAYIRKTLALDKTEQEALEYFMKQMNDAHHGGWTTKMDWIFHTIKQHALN
Sequence of Abl (Tyrosine-protein kinase ABL1) (P00519 whole entry): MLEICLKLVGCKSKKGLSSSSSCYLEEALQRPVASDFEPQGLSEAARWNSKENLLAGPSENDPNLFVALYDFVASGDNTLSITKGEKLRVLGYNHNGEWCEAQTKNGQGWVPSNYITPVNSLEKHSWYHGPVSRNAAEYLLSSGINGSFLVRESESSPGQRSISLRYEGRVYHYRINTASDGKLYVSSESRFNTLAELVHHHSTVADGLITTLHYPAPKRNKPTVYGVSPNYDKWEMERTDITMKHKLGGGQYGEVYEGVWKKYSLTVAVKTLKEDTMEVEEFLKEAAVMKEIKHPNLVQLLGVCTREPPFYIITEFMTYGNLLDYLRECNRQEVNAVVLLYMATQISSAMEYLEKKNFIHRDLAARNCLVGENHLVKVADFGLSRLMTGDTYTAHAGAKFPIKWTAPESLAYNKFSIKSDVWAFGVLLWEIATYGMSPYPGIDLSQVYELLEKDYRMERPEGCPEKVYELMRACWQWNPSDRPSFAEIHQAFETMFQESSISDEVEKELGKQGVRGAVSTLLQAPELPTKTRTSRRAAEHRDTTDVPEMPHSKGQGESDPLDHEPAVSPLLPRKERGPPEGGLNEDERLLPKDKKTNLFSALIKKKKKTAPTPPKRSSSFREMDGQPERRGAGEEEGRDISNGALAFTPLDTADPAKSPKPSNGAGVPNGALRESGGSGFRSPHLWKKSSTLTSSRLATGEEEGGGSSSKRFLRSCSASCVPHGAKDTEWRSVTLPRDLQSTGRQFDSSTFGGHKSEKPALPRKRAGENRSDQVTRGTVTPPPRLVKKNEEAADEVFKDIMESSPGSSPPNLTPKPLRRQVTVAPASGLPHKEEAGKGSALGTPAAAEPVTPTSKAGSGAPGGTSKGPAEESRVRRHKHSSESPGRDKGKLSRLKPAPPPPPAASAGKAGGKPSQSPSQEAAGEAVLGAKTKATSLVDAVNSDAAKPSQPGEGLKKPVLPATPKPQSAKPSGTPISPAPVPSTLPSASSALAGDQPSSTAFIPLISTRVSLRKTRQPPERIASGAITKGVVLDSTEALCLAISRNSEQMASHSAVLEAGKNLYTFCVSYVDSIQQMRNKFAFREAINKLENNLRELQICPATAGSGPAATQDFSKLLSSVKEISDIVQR
Sequence of Fyn (Tyrosine-protein kinase Fyn) (P06241 whole entry): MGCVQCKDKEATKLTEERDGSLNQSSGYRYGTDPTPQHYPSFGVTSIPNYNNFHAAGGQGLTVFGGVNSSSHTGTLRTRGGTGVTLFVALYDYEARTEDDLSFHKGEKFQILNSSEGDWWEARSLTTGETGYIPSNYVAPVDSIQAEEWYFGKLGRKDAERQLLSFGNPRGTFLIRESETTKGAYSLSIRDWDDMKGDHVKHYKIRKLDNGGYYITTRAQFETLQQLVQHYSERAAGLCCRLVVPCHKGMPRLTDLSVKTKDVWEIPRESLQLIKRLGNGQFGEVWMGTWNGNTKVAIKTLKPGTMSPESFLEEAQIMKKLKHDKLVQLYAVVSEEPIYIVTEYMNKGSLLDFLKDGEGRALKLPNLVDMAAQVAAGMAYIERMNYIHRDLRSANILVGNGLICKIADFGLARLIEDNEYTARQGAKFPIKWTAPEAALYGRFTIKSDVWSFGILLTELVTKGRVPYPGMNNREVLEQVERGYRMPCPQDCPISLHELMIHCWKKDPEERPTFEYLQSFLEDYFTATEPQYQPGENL

Usually CC50 stands for the concentration giving 50% cytotoxicity. As a reminder, the IC50 is the concentration at which inhibition is half-maximal. With `Fc1cccc(NNc2nc(NCCOc3ccccc3)nc3[nH]cnc23)c1`, the selectivity ratio in data set [1] is 3.5; in [21], over 5.3. For the same compound, the activity at 10 min, 5 µM in [2] is 84%; in data set [7], over 98%; in data set [9] it was 88%; in data set [17], 67%; in [24], 77%. Besides, the CC50 in [3] came to 136 µM; in [14], 52.4 µM; in [15] it was 20 µM. Moreover, the selectivity ratio at 48 h in data set [4] was determined as 18. The IC50 in data set [5] was 105 µM; in data set [8] it was 14.9 µM; in data set [10], 6.3 µM; in data set [11], “Not Active”; in [13], 2.4 µM; in data set [16], “Not Active”. Also, the IC50 in [18] is 1.1 µM; in [19], over 100 µM; in data set [20], 3.4 µM; in [22], 153 µM. In addition, the selectivity ratio at 72 h in data set [6] was determined as 6; in [12] it was 8. Further, the Activity entry in data set [23] is “Active”.
